Values after ≈ are worked out from the molar mass of the structure shown.
Legend:
Staphylococcus aureus [1] = test: Antibacterial activity against methicillin-resistant Staphylococcus aureus assessed as bacterial growth inhibition measured during 24 hrs incubation at 37 degC by two-fold serial dilution technique; type: functional
Method in brief: (§1)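 Clinical isolates grown to mid-log phase in Mueller-Hinton broth, diluted 1000-fold, inoculated at 10⁵ CFU/mL in MHB in 96-well microtiter plates. Two-fold serial dilutions gave final concentrations of […]. Oxacillin and norfloxacin were the positive controls. Growth was read as absorbance at 650 nm. MIC is the lowest concentration giving complete growth inhibition.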

Staphylococcus aureus [2] = test: Antibacterial activity against methicillin-resistant Staphylococcus aureus CCARM 3506 assessed as bacterial growth inhibition measured during 24 hrs incubation at 37 degC by two-fold serial dilution technique; type: functional; conditions: CCARM 3506, 24 h; method in brief: as §1
HeLa [3] = test: Cytotoxicity against human HeLa cells assessed as cell growth inhibition at 4 ug/ml measured after 48 hrs by MTT assay; type: cell-based
Staphylococcus aureus [4] = test: Antibacterial activity against quinolone-resistant Staphylococcus aureus CCARM 3505 assessed as bacterial growth inhibition measured during 24 hrs incubation at 37 degC by two-fold serial dilution technique; type: functional; conditions: CCARM 3505, 24 h; method in brief: as §1
Staphylococcus aureus [5] = test: Antibacterial activity against quinolone-resistant Staphylococcus aureus CCARM 3519 assessed as bacterial growth inhibition measured during 24 hrs incubation at 37 degC by two-fold serial dilution technique; type: functional; conditions: CCARM 3519, 24 h; method in brief: as §1
Staphylococcus aureus [6] = test: Antibacterial activity against methicillin-resistant Staphylococcus aureus CCARM 3167 assessed as bacterial growth inhibition measured during 24 hrs incubation at 37 degC by two-fold serial dilution technique; type: functional; conditions: CCARM 3167, 24 h; method in brief: as §1
HeLa [7] = test: Cytotoxicity against human HeLa cells assessed as cell growth inhibition measured after 48 hrs by MTT assay; type: cell-based
Method in brief: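 HeLa cells grown in DMEM with 10% FBS and penicillin-streptomycin (100 U/mL) at 37 °C in 5% CO2. Cells were split with trypsin at 80-90% confluence and used at passage 3. About 1×10⁴ cells/well were seeded and left overnight to attach. Cells were exposed to compounds for 48 h, then given MTT (5 mg/mL in PBS stock) for 4 h. Medium was removed and formazan read.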

HeLa [8] = test: Cytotoxicity against human HeLa cells assessed as cell growth inhibition at 2 ug/ml measured after 48 hrs by MTT assay; type: cell-based
Staphylococcus aureus [9] = test: Ratio of norfloxacin MIC to compound MIC for Staphylococcus aureus CCARM 3167; type: functional
HeLa [10] = test: Cytotoxicity against human HeLa cells assessed as cell growth inhibition at 1 ug/ml measured after 48 hrs by MTT assay; type: cell-based
Staphylococcus aureus [11] = test: Ratio of oxacillin MIC to compound MIC for Staphylococcus aureus CCARM 3167; type: functional

| SMILES | MIC (Staphylococcus aureus [1]) [µg/mL] | MIC (Staphylococcus aureus [2]) [µg/mL] | Activity (HeLa [3]) | MIC (Staphylococcus aureus [4]) [µg/mL] | MIC (Staphylococcus aureus [5]) [µg/mL] | MIC (Staphylococcus aureus [6]) [µg/mL] | IC50 (HeLa [7]) [µg/mL] | Activity (HeLa [8]) | Ratio (Staphylococcus aureus [9]) | Activity (HeLa [10]) | Ratio (Staphylococcus aureus [11]) |
| --- | --- | --- | --- | --- | --- | --- | --- | --- | --- | --- | --- |
| O=C(O)CN1C(=O)/C(=C/c2cn(-c3ccccc3)nc2-c2ccc(Cl)cc2Cl)SC1=S | 4 (≈ 8.16 µM) |  |  |  |  |  |  |  |  |  |  |
| Cc1nn(-c2ccccc2)c(Oc2ccc(Cl)cc2Cl)c1/C=C1\SC(=S)N([C@H](C(=O)O)C(C)C)C1=O |  | 4 (≈ 7.11 µM) | Non-toxic | 4 (≈ 7.11 µM) | 4 (≈ 7.11 µM) | 4 (≈ 7.11 µM) | 10.4 (≈ 18.5 µM) |  |  |  |  |
| Cc1nn(-c2ccccc2)c(Oc2ccc(Br)cc2)c1/C=C1\SC(=S)N([C@@H](CC(C)C)C(=O)O)C1=O |  | 4 (≈ 6.82 µM) |  | 4 (≈ 6.82 µM) | 4 (≈ 6.82 µM) | 4 (≈ 6.82 µM) | 12.3 (≈ 21 µM) | Non-toxic |  |  |  |
| CCC(C)[C@@H](C(=O)O)N1C(=O)/C(=C/c2c(C)nn(-c3ccccc3)c2Oc2ccc(Cl)cc2Cl)SC1=S (some centres undefined) |  | 1 (≈ 1.73 µM) |  | 2 (≈ 3.47 µM) | 2 (≈ 3.47 µM) | 1 (≈ 1.73 µM) | 6.43 (≈ 11.2 µM) |  | 8 | Non-toxic | 64 |
| Cc1nn(-c2ccccc2)c(Cl)c1/C=C1\SC(=S)N([C@H](C(=O)O)C(C)C)C1=O |  | 32 (≈ 73.4 µM) |  | 32 (≈ 73.4 µM) | 32 (≈ 73.4 µM) | 16 (≈ 36.7 µM) |  |  |  |  |  |
| CCC(C)[C@@H](C(=O)O)N1C(=O)/C(=C/c2c(C)nn(-c3ccccc3)c2Oc2cccc(C)c2)SC1=S (some centres undefined) |  | 4 (≈ 7.67 µM) |  | 4 (≈ 7.67 µM) | 2 (≈ 3.83 µM) | 2 (≈ 3.83 µM) |  |  |  |  |  |
| Cc1ccc(Oc2c(/C=C3\SC(=S)N([C@H](C(=O)O)C(C)C)C3=O)c(C)nn2-c2ccccc2)c(C)c1 |  | 4 (≈ 7.67 µM) |  | 4 (≈ 7.67 µM) | 2 (≈ 3.83 µM) | 2 (≈ 3.83 µM) |  |  |  |  |  |
| CCC(C)[C@@H](C(=O)O)N1C(=O)/C(=C/c2c(C)nn(-c3ccccc3)c2Oc2ccc3ccccc3c2)SC1=S (some centres undefined) |  | 2 (≈ 3.59 µM) |  | 2 (≈ 3.59 µM) | 2 (≈ 3.59 µM) | 2 (≈ 3.59 µM) |  |  |  |  |  |
| CCC(C)[C@@H](C(=O)O)N1C(=O)/C(=C/c2c(C)nn(-c3ccccc3)c2Cl)SC1=S (some centres undefined) |  | 32 (≈ 71.1 µM) |  | 16 (≈ 35.6 µM) | 32 (≈ 71.1 µM) | 16 (≈ 35.6 µM) |  |  |  |  |  |
| Cc1onc(-c2ccccc2)c1C(=O)N[C@@H]1C(=O)N2[C@@H]1SC(C)(C)[C@@H]2C(=O)O [OXACILLIN] |  | > 64 |  | 1 (≈ 2.49 µM) | 1 (≈ 2.49 µM) | > 64 |  |  |  |  |  |
| Cc1ccccc1Oc1c(/C=C2\SC(=S)N(CC(=O)O)C2=O)c(C)nn1-c1ccccc1 |  | 32 (≈ 68.7 µM) |  | 32 (≈ 68.7 µM) | 32 (≈ 68.7 µM) | 16 (≈ 34.4 µM) |  |  |  |  |  |
| Cc1nn(-c2ccccc2)c(Oc2ccc(Br)cc2)c1/C=C1\SC(=S)N(CC(=O)O)C1=O |  | 8 (≈ 15.1 µM) |  | 16 (≈ 30.2 µM) | 8 (≈ 15.1 µM) | 8 (≈ 15.1 µM) |  |  |  |  |  |
| Cc1nn(-c2ccccc2)c(Oc2cccc(Cl)c2)c1/C=C1\SC(=S)N(CC(=O)O)C1=O |  | 16 (≈ 32.9 µM) |  | 8 (≈ 16.5 µM) | 16 (≈ 32.9 µM) | 16 (≈ 32.9 µM) |  |  |  |  |  |
| CCC(C)[C@@H](C(=O)O)N1C(=O)/C(=C/c2c(C)nn(-c3ccccc3)c2Oc2ccc(Cl)cc2)SC1=S (some centres undefined) |  | 4 (≈ 7.38 µM) |  | 4 (≈ 7.38 µM) | 4 (≈ 7.38 µM) | 2 (≈ 3.69 µM) |  |  |  |  |  |
| Cc1ccc(Oc2c(/C=C3\SC(=S)N(CC(=O)O)C3=O)c(C)nn2-c2ccccc2)c(C)c1 |  | 8 (≈ 16.7 µM) |  | 16 (≈ 33.4 µM) | 16 (≈ 33.4 µM) | 8 (≈ 16.7 µM) |  |  |  |  |  |
| COc1ccccc1Oc1c(/C=C2\SC(=S)N([C@H](C(=O)O)C(C)C)C2=O)c(C)nn1-c1ccccc1 |  | 16 (≈ 30.6 µM) |  | 16 (≈ 30.6 µM) | 16 (≈ 30.6 µM) | 16 (≈ 30.6 µM) |  |  |  |  |  |
| Cc1nn(-c2ccccc2)c(Oc2ccccc2)c1/C=C1\SC(=S)N([C@H](C(=O)O)C(C)C)C1=O |  | 16 (≈ 32.4 µM) |  | 16 (≈ 32.4 µM) | 16 (≈ 32.4 µM) | 16 (≈ 32.4 µM) |  |  |  |  |  |
| CCC(C)[C@@H](C(=O)O)N1C(=O)/C(=C/c2c(C)nn(-c3ccccc3)c2Oc2ccc(C)cc2)SC1=S (some centres undefined) |  | 4 (≈ 7.67 µM) |  | 4 (≈ 7.67 µM) | 4 (≈ 7.67 µM) | 2 (≈ 3.83 µM) |  |  |  |  |  |
| Cc1nn(-c2ccccc2)c(Cl)c1/C=C1\SC(=S)N([C@@H](CC(C)C)C(=O)O)C1=O |  | 32 (≈ 71.1 µM) |  | 32 (≈ 71.1 µM) | 32 (≈ 71.1 µM) | 16 (≈ 35.6 µM) |  |  |  |  |  |
| COc1ccc(Oc2c(/C=C3\SC(=S)N([C@H](C(=O)O)C(C)C)C3=O)c(C)nn2-c2ccccc2)cc1 |  | 8 (≈ 15.3 µM) |  | 8 (≈ 15.3 µM) | 8 (≈ 15.3 µM) | 8 (≈ 15.3 µM) |  |  |  |  |  |
| CCC(C)[C@@H](C(=O)O)N1C(=O)/C(=C/c2c(C)nn(-c3ccccc3)c2Oc2c(Cl)cccc2Cl)SC1=S (some centres undefined) |  | 16 (≈ 27.8 µM) |  | 16 (≈ 27.8 µM) | 16 (≈ 27.8 µM) | 8 (≈ 13.9 µM) |  |  |  |  |  |

— ChEMBL document CHEMBL2321826, “Synthesis and antibacterial evaluation of rhodanine-based 5-aryloxy pyrazoles against selected methicillin resistant and quinolone-resistant Staphylococcus aureus (MRSA and QRSA)” (Eur J Med Chem, 2013)
